This is an account of results in ChEMBL document CHEMBL4382255, “Design, synthesis and activity of Mnk1 and Mnk2 selective inhibitors containing thieno[2,3-d]pyrimidine scaffold” (Eur J Med Chem, 2019).

Data set [1] deals with T1, MAP kinase-interacting serine/threonine-protein kinase 1/2 (Homo sapiens) (UniProt Q9HBH9+Q9BUB5). Description: Inhibition of MNK in human MDA-MB-231 cells assessed as decrease in eIF4E phosphorylation at 1 uM after 2 hrs by Western blot analysis. The format is cell-based. An outline of the steps:
(§1)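 MDA-MB-231 cells treated with inhibitor at indicated concentrations for 2 h, or at 3 μM for times up to 72 h (DMSO vehicle <0.05%). Cells lysed in RIPA buffer; supernatants analysed by SDS-PAGE and western blot for P-eIF4E and total eIF4E. CGP57380 at 30 μM as reference.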

Data set [2] is filed under the species Mus musculus. The data set can be described thus: Inhibition of mTORC2 in mouse 3T3L1 cells assessed as reduction in PKB phosphorylation at Ser473 residue at 0.1 to 5 uM after 2 hrs by Western blot analysis. The format is cell-based. The gist of the method:
(§2)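 3T3-L1 cells treated 2 h with inhibitor at indicated concentrations (DMSO <0.05% v/v). RIPA lysates, equal protein by Bradford, SDS-PAGE and western blot with phospho-specific antibodies (ERK, RSK, PKB Ser473, 4E-BP1, rpS6); fluorescent secondary imaging. Quantified from three independent experiments, SEM error bars.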
Background: In western blotting, separated proteins are transferred to a membrane and probed.

For data set [3], the target named is MAP kinase-interacting serine/threonine-protein kinase 2 (Mus musculus) (UniProt Q8CDB0). Description: Inhibition of MNK2 in MNK1-knockout C57BL/6J mouse embryonic fibroblasts assessed as decrease in eIF4E phosphorylation at 0.003 to 0.03 uM after 2 hrs by Western blot analysis. An outline of the steps: (§3)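 MEFs from E13.5 C57BL/6J embryos, wild-type, MNK1-KO or MNK2-KO (DMEM, 10% FBS), treated 2 h with inhibitor at indicated concentrations, including a lower-concentration series in MNK1-KO cells; CGP57380 at 50 μM as reference. Lysates analysed by SDS-PAGE/western blot for P-eIF4E; quantified from three independent experiments, SEM.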

The target is the same in data set [4]. Description: Inhibition of MNK2 in MNK1-knockout C57BL/6J mouse embryonic fibroblasts assessed as decrease in eIF4E phosphorylation at 0.5 uM after 2 hrs by Western blot analysis. An outline of the steps:
as §3

Data set [5] in a line: Inhibition in C57BL/6J mouse embryonic fibroblasts assessed as decrease in eIF4E phosphorylation at 0.1 to 0.3 uM after 2 hrs by Western blot analysis relative to control.
For data set [6], the species on record is Mus musculus. The data set can be described thus: Stimulation of ERK signalling in mouse 3T3L1 cells assessed as increase in RSK phosphorylation at […] residue at 0.1 to 5 uM after 2 hrs by Western blot analysis. The format is cell-based. The gist of the method:
as §2

The target of data set [7] is MAP kinase-interacting serine/threonine-protein kinase 1 (Homo sapiens) (UniProt Q9BUB5). The data set can be described thus: Inhibition of GST-fused MNK1a (unknown origin) expressed in HEK293 cells using eIF4E as substrate after 30 mins by Western blot analysis. The format is cell-based. The gist of the method:
(§4)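 GST-MNK1a or GST-MNK2a expressed in transfected HEK293 cells, purified by glutathione pull-down. Incubated in 25 mM Tris-HCl pH 7.5, 50 mM KCl, 2 mM MgCl₂ with 20 µM ATP and 65 ng E. coli-expressed eIF4E, 30 °C, 30 min, ± inhibitor. Stopped with sample buffer; immunoblotted for P-eIF4E Ser209, eIF4E and GST. Conditions pre-set within linear range.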

The target in data set [8] is MAP kinase-interacting serine/threonine-protein kinase 1 (Mus musculus) (UniProt O08605). Description: Inhibition of MNK1 in C57BL/6J mouse embryonic fibroblasts assessed as decrease in eIF4E phosphorylation at 0.1 to 0.3 uM after 2 hrs by Western blot analysis relative to control. The gist of the method:
as §3

Data set [9] addresses MAP kinase-interacting serine/threonine-protein kinase 2 (Homo sapiens) (UniProt Q9HBH9). Description: Inhibition of GST-fused MNK2a (unknown origin) expressed in HEK293 cells using eIF4E as substrate after 30 mins by Western blot analysis. The class given is cell-based. An outline of the steps:
as §4

The species named for data set [10] is Mus musculus. Description: Inhibition of MNK in mouse 3T3L1 cells assessed as reduction of eIF4E phosphorylation at 0.1 uM after 2 hrs by Western blot analysis. The format is cell-based. The gist of the method: (§5)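 Mouse 3T3-L1 pre-adipocytes (DMEM high glucose, 10% heat-inactivated FBS, 37 °C, 5% CO₂) treated 2 h with compounds at 3 μM or lower concentrations down to 0.1 μM final; DMSO vehicle 0.03-0.05% final. RIPA lysates cleared, equal protein resolved by SDS-PAGE, immunoblotted for P-eIF4E and total eIF4E, fluorescent secondary detection.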

The next data set concerns 3T3-L1. Description: Effect on total eIF4E protein level in mouse 3T3L1 cells at 3 uM after 2 hrs by Western blot analysis. The class given is ADME, cell-based. Conditions: 3t3-l1, 2 h. An outline of the steps:
as §5

Data set [11] concerns MDA-MB-231. The data set can be described thus: Cell cycle arrest in human MDA-MB-231 cells assessed as accumulation of cells at sub-G0 phase at 0.3 to 6 uM after 2 hrs by propidium iodide staining-based flow cytometric analysis. Conditions: mda-mb-231, 2 h. The class given is ADME. The gist of the method: (§6)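 MDA-MB-231 cells seeded at 5 x 10^5 cells/well, allowed 24 h to attach, then treated with inhibitor or vehicle. Harvested at ~70% confluence, fixed in methanol ≥2 h, stained with 1 µg/ml propidium iodide; ~20,000 cells analysed by flow cytometry for cell-cycle phase proportions including sub-G0. Mean ± SEM, n=5.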
A general note: Flow cytometry measures light scatter and fluorescence of single cells or particles in a stream.

The species named for data set [12] is Mus musculus. Description: Inhibition of mTORC1 in mouse 3T3L1 cells assessed as reduction in 4EBP1 at Ser65 residue phosphorylation at 0.1 to 5 uM after 2 hrs by Western blot analysis. The format is cell-based. An outline of the steps:
as §2

Data set [13] has as its target MAP kinase-interacting serine/threonine-protein kinase 2 (Mus musculus) (UniProt Q8CDB0). Description: Inhibition of MNK2 in C57BL/6J mouse embryonic fibroblasts assessed as decrease in eIF4E phosphorylation at 5 uM after 2 hrs by Western blot analysis. An outline of the steps:
as §3

In data set [14] the target is Mitogen-activated protein kinase 1 and 3 (ERK2 and ERK1) (Mus musculus) (UniProt P63085+Q63844). The data set can be described thus: Stimulation of ERK1/2 phosphorylation at Thr202/Tyr204 residues in mouse 3T3L1 cells at 0.1 to 5 uM after 2 hrs by Western blot analysis. The class given is cell-based. An outline of the steps: as §2
For data set [15], the target named is T1, MAP kinase-interacting serine/threonine-protein kinase 1/2 (Homo sapiens). Description: Inhibition of MNK in human MDA-MB-231 cells assessed as decrease in eIF4E phosphorylation at 3 uM up to 72 hrs by Western blot analysis. The class given is cell-based. An outline of the steps: as §1
Data set [16] deals with MDA-MB-231. Description: Cell cycle arrest in human MDA-MB-231 cells at 0.3 to 6 uM after 2 hrs by propidium iodide staining-based flow cytometric analysis. The class given is ADME. Conditions: mda-mb-231, 2 h. An outline of the steps:
as §6

Data set [17] has as its system MDA-MB-231. The data set can be described thus: Antimigratory activity against human MDA-MB-231 cells after 24 hrs by DAPI staining-based Transwell assay. The class given is functional, cell-based. An outline of the steps: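 MDA-MB-231 cells pre-treated with inhibitor 60 min, then 3 x 10⁵ cells seeded into 8 μm-pore Transwell inserts pre-coated with 10 μg/ml collagen (collagen as attractant). After 24 h, migrated cells in bottom well stained with DAPI, imaged at ×10 and counted. Triplicate assays, mean ± SEM.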

Data set [18] deals with MAP kinase-interacting serine/threonine-protein kinase 1 (Mus musculus) (UniProt O08605). The data set can be described thus: Inhibition of MNK1 in C57BL/6J mouse embryonic fibroblasts assessed as decrease in eIF4E phosphorylation at 5 uM after 2 hrs by Western blot analysis. An outline of the steps:
as §3

Data set [19] has the same target. The data set can be described thus: Inhibition of MNK1 in MNK2-knockout C57BL/6J mouse embryonic fibroblasts assessed as decrease in eIF4E phosphorylation at 0.3 to 5 uM after 2 hrs by Western blot analysis. The gist of the method:
as §3

The species entered for data set [20] is Mus musculus. Description: Inhibition of MNK in mouse 3T3L1 cells assessed as reduction of eIF4E phosphorylation at 3 uM after 2 hrs by Western blot analysis. The class given is cell-based. An outline of the steps: as §5
The species entered for data set [21] is Mus musculus. Description: Inhibition of mTORC1 in mouse 3T3L1 cells assessed as reduction in rpS6 phosphorylation at Ser240/244 residues at 0.1 to 5 uM after 2 hrs by Western blot analysis. The class given is cell-based. The gist of the method:
as §2

Molecules are shown by their SMILES. Activity calls are given as the source filed them. Unless noted, the rule behind the calls is not given here.

Sequence of MAP kinase-interacting serine/threonine-protein kinase 2 (Mus musculus) (Q8CDB0 whole entry): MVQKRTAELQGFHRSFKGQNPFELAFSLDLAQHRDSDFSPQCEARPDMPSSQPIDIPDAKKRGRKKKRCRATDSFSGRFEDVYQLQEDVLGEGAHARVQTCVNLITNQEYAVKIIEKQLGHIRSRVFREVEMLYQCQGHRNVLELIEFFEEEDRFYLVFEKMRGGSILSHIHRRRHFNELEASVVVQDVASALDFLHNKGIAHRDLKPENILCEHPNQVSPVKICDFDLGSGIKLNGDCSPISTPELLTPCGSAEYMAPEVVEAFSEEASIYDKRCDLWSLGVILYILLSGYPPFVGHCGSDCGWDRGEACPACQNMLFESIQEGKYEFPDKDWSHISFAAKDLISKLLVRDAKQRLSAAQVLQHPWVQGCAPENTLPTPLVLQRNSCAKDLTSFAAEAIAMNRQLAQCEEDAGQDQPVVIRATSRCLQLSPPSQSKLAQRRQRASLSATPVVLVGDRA
Sequence of MAP kinase-interacting serine/threonine-protein kinase 1 (Mus musculus) (O08605 whole entry): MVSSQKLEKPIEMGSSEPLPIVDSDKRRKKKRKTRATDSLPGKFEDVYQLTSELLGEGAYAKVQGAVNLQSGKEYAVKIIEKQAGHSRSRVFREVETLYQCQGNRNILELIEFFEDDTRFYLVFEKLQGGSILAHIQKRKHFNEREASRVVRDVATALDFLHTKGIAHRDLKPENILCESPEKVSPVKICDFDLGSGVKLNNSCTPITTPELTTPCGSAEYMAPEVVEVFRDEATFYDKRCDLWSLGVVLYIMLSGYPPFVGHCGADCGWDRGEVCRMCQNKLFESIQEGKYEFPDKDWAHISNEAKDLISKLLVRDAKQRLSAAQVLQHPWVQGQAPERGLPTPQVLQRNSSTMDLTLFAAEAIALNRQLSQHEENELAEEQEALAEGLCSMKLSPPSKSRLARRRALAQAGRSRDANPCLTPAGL
Sequence of Mitogen-activated protein kinase 1 and 3 (ERK2 and ERK1) (Mus musculus) (P63085 whole entry, looked up): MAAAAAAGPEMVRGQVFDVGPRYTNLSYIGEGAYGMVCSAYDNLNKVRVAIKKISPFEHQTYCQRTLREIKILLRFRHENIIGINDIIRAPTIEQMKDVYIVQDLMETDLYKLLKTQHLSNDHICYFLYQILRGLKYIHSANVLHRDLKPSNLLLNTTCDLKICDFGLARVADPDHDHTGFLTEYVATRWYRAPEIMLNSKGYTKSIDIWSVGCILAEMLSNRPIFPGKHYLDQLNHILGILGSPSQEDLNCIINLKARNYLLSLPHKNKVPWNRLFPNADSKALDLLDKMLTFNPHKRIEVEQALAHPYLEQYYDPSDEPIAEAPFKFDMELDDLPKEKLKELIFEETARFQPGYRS
Sequence of Mitogen-activated protein kinase 1 and 3 (ERK2 and ERK1) (Mus musculus) (Q63844 whole entry, looked up): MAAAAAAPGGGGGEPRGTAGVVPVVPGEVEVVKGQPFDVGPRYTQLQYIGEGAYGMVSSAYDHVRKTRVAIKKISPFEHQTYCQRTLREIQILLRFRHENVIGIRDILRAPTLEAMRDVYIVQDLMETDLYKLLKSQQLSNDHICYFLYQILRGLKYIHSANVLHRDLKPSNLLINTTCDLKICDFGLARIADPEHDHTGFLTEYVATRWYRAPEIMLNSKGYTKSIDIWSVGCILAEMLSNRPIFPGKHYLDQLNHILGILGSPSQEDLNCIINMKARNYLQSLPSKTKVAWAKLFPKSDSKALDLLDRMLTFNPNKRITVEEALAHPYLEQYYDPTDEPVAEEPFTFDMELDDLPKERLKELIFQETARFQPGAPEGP
Sequence of MAP kinase-interacting serine/threonine-protein kinase 2 (Homo sapiens) (Q9HBH9 whole entry, looked up, the tested form may be a part): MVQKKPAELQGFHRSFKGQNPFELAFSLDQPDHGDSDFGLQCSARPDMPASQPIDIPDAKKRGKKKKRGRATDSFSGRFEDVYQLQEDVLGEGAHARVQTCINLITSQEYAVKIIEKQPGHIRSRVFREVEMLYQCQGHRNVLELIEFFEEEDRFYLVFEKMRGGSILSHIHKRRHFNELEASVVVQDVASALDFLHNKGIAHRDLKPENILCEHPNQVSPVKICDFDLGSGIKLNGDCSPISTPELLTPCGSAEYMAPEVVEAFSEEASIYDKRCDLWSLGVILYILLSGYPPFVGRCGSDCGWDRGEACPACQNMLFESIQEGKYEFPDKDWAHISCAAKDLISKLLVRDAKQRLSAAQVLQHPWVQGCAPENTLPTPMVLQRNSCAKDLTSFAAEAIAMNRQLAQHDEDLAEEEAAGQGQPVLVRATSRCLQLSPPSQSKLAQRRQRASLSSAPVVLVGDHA
Sequence of MAP kinase-interacting serine/threonine-protein kinase 1 (Homo sapiens) (Q9BUB5 whole entry, looked up, the tested form may be a part): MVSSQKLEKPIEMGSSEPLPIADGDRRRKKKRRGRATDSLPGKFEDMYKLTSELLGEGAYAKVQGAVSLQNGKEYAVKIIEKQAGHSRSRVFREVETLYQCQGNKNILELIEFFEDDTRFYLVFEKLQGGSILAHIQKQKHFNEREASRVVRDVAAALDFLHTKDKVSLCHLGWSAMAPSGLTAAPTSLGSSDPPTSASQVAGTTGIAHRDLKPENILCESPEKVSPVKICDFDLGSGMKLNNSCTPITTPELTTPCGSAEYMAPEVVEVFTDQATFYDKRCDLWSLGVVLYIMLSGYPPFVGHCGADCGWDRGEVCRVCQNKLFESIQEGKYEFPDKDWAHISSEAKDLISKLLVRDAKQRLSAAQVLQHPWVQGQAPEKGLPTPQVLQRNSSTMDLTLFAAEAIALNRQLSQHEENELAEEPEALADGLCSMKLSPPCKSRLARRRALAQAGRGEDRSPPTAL

Broadly, the inhibition is how much of the control response was suppressed. On to `Cc1c(C(=O)NCCCN2CCCC2)sc2ncnc(Nc3ccc(F)cc3OC(C)C)c12`, for which the inhibition was 100% in [1]; 50% in [5]; 50% in [8]; 100% in data set [13]; 100% in [18]. Besides, the inhibition result in the data set filed under Mus musculus [2], in the data set filed under Mus musculus [12] and in the data set listed under Mus musculus [21] was “inactive” in each case. For the same compound, the inhibition entry (in data set [3]; in [4]; in [7]; in [9]; in [15]; in the data set with MDA-MB-231 [17]) was “Active” each time. Further, the inhibition entry in data set [19] is “Active”. Moreover, the outcome (in the data set listed under Mus musculus [6]; in [14]) was Active. Also, the “inhibition of eIF4E phosphorylation (active/not active)” value in the data set filed under Mus musculus [10] was “Active”. Also, the Activity entry in the data set on 3T3-L1, in the data set on MDA-MB-231 [11] and in the data set with MDA-MB-231 [16] was “Non-Toxic” each time. Moreover, in the data set filed under Mus musculus [20], the “MNK inhibition (active/not active)” value was “Active”.
